Each structure is given as a SMILES string. Active and inactive are the calls of the source. The rule behind the calls is not given here.

Results on one compound are retold here after ChEMBL document CHEMBL4152210, “Design, synthesis, anti-lung cancer activity, and chemosensitization of tumor-selective MCACs based on ROS-mediated JNK pathway activation and NF-κB pathway inhibition” (Eur J Med Chem, 2018).

The subject of one series is L02. Briefly: Cytotoxicity against human HL7702 cells assessed as reduction in cell viability after 72 hrs by MTT assay. In kind it is cell-based. As to conditions: L02, 72 h. The essentials: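 Cells in RPMI 1640 with 10% heat-inactivated FBS and penicillin/streptomycin at 37 °C, 5% CO2. Seeded at 4000 per well, adhered overnight, then exposed to graded compound concentrations in triplicate wells for 72 h. MTT (5 mg/mL stock) added for 4 h, dissolved in DMSO, A490 read. IC50 is the concentration reducing viability by 50% versus untreated control.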

Series [1] is described as follows: Selectivity index, ratio of IC50 for human HL7702 cells to IC50 for human A549 cells. In kind it is toxicity. The essentials:
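Selectivity index taken as the logarithm of the ratio of the HL7702 IC50 to the cancer-line IC50. […] Not calculated when an IC50 was lacking.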

Series [2] concerns A549. The experiment in a line: Cell cycle arrest in human A549 cells assessed as increase in accumulation at G2/M phase after 10 hrs by propidium iodide staining based flow cytometric analysis. In kind it is functional. An outline of the steps:
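A549 (6 × 10^5 per 60 mm dish, overnight) treated at 1, 5 or 10 µM for 10 h, with BMS345541 (20 µM) as positive control. Trypsinized, fixed in ice-cold 70% ethanol at −20 °C for 30 min, treated with RNase A, stained with 50 µg/mL PI, analysed by flow cytometry.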

The test system of series [3] is A549. Briefly: Induction of apoptosis in human A549 cells assessed as increase in caspase-3 level after 24 hrs by Western blot analysis. In kind it is functional, cell-based.
The test system of series [4] is A549. Briefly: Induction of apoptosis in human A549 cells assessed as increase in Bax level at 1 to 10 uM after 24 hrs by Western blot analysis. In kind it is functional, cell-based. An outline of the steps: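 A549 treated at 1, 5 or 10 µM, or with BMS345541 (20 µM), for 24 h. Cleaved PARP and Bax detected by western blot (10% SDS-PAGE, PVDF, 5% milk block, HRP secondary).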

Series [5] addresses Mitogen-activated protein kinase 8/9 (Homo sapiens) (UniProt P45983+P45984). The experiment in a line: Induction of JNK 1/2 phosphorylatyion in human A549 cells after 6 hrs by Western blot analysis. In kind it is cell-based. An outline of the steps:
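A549 exposed at 10 µM for varying times, or at various concentrations for 6 h. Inhibition arms pretreated 1 h with SP600125 (10 µM) or NAC (5 mM) before 10 µM for 6 h. Lysates run on 10% SDS-PAGE and transferred to PVDF. p-JNK probed, GAPDH as loading control.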

For series [6], the target named is T1, NF-kappa-B inhibitor alpha (Homo sapiens) (UniProt P25963).
T1 sequence (whole entry): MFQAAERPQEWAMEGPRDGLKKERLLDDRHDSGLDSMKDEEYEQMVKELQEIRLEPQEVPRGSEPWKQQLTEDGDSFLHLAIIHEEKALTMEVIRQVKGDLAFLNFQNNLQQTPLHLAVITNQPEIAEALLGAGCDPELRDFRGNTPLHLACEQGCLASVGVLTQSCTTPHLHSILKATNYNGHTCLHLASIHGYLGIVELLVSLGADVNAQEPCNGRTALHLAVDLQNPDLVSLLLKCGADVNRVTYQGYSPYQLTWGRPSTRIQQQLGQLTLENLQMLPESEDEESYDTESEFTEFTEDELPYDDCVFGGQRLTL
Briefly: Inhibition of TNF-alpha induced IkappaBalpha degradation in human A549 cells at 10 uM pretreated with 5 mM NAC for 1 hr followed by compound addition and measured after 1 hr by Western blot analysis. In kind it is cell-based. The essentials:
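A549 preincubated 1 h at 1, 5 or 10 µM, or with BMS345541 (20 µM), then stimulated with TNFα (1 ng/mL) for 15 min. NAC arm: 5 mM NAC for 1 h, then 10 µM for 1 h. IκBα detected by western blot, GAPDH as loading control.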

The target of series [7] is T2, Inhibitor of nuclear factor kappa-B kinase subunit beta (Homo sapiens) (UniProt O14920).
T2 sequence (whole entry): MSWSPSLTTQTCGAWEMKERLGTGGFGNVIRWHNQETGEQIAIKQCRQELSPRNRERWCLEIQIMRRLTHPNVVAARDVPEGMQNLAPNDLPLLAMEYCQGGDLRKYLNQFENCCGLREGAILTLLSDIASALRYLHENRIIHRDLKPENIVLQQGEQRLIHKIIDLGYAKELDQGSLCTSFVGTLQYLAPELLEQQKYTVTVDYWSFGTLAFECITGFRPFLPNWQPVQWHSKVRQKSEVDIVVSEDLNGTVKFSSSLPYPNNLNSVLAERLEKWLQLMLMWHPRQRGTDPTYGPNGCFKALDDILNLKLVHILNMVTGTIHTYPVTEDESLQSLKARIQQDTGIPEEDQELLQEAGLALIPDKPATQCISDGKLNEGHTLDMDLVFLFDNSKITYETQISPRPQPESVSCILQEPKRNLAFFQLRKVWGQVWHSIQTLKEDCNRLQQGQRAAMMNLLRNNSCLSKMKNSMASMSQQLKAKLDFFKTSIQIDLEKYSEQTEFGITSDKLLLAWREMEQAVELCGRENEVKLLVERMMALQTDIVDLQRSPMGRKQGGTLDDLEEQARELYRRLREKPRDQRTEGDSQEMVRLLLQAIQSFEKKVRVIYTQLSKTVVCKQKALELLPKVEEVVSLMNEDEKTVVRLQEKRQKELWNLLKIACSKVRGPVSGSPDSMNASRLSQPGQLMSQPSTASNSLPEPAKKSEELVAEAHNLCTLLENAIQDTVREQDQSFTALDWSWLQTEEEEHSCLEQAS
The experiment in a line: Inhibition of cisplatin-induced IKK-beta phosphorylation in human A549 cells at 1 to 10 uM preincubated for 1 hr followed by cisplatin addition and measured after 24 hrs by Western blot analysis. In kind it is cell-based. An outline of the steps:
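A549 pretreated 1 h at 1, 5 or 10 µM, or with BMS345541 (20 µM), then exposed to cisplatin (20/3 µM) for 24 h. p-IKKβ assessed by western blot.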

The test system of series [8] is A549. The experiment in a line: Chemosensitization activity in human A549 cells assessed as inhibition of clonogenic growth at 0.5 uM in presence of 0.25 uM cisplatin incubated for 2 days followed by replacement of growth media and measured after 8 days by crystal violet staining-based assay relative to control. In kind it is functional. An outline of the steps: (§1)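 A549 seeded at 1000 cells per well in 6-well plates, exposed to drug alone or combined with cisplatin or 5-Fu over a concentration series. Drug-containing medium replaced after 2 days. After a further 8 days, fixed with 1% methanol/1% formaldehyde and stained with 0.5% crystal violet. Percent inhibition at each concentration calculated relative to control.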

In series [9] the test system is A549. Briefly: Chemosensitization activity in human A549 cells assessed as inhibition of clonogenic growth at 1 uM in presence of 0.74 uM cisplatin incubated for 2 days followed by replacement of growth media and measured after 8 days by crystal violet staining-based assay relative to control. In kind it is functional. An outline of the steps:
as §1

In series [10] the test system is A549. The experiment in a line: Chemosensitization activity in human A549 cells assessed as inhibition of clonogenic growth at 0.25 uM in presence of 3 uM cisplatin incubated for 2 days followed by replacement of growth media and measured after 8 days by crystal violet staining-based assay relative to control. In kind it is functional. An outline of the steps:
as §1

Mitogen-activated protein kinase 8/9 (Homo sapiens), sequence (P45983 whole entry, looked up): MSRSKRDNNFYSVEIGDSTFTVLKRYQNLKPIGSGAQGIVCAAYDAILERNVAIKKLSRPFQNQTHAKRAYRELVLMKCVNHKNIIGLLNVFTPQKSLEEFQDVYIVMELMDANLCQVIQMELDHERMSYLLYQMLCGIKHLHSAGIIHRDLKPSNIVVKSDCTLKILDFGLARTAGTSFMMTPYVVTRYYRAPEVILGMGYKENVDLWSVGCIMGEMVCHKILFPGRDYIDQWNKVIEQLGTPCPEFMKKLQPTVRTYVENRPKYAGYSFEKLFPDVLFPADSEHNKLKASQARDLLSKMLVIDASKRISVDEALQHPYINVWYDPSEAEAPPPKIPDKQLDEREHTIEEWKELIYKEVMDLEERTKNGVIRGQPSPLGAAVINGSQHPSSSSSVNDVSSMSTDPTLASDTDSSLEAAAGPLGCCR
Mitogen-activated protein kinase 8/9 (Homo sapiens), sequence (P45984 whole entry, looked up): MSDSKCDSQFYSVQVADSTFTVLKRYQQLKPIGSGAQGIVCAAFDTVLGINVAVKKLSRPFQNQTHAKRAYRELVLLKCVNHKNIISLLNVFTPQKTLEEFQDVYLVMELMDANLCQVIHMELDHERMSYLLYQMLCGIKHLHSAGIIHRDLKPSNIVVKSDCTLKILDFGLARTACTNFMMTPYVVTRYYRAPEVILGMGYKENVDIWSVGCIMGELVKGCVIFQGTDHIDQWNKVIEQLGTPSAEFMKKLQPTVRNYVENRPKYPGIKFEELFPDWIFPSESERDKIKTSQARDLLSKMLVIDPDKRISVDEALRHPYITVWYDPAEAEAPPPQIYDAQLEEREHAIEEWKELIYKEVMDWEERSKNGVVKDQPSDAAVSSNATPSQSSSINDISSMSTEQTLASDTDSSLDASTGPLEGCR

For `COc1cc(/C=C2\CN(C)C/C(=C\c3cc(OC)c(OC)c(OC)c3)C2=O)cc(OC)c1OC`, the IC50 in the series with L02 turned out to be 26.4 µM. The “log(RatioIC50)” value in [1] is on record as 1.19. Besides, the Activity entry (in the series with A549 [2]; in the series on A549 [3]; in [5]) was “Dose-dependent effect” in each case. The result in the series on A549 [4] was Active. Besides, the inhibition entry in series [6] was “inactive”. The inhibition entry in series [7] is “Active”. Besides, the entries for the “inhibition (INH)” value in the series with A549 [8], in the series with A549 [9] and in the series on A549 [10] were 59%, 97% and 57%, respectively.
